A selection: hits, their analogues and other compounds. The true share with any hit is near 1.7%.
HNF4A DNA FP = change in binding of human HNF4 alpha to DNA; P41235; HNF4a-FITC DNA binding, fluorescence polarization, 1 h; activity change, % at 10 µM; 0.3% of 360,000 active; in the data active means activity change above about 30%, passing the limit was not always enough
IDE cell activ = boosts human insulin-degrading enzyme activity in HEK cells; P14735; FAbeta-B cleavage, fluorescence polarization; 0% vehicle, 100% cell-free pure enzyme wells; activation, % at 5.96 µM; 0.073% of 340,000 active; AID 493087;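 active means activation above the mean of all tested compounds plus 3 SD, set per screening campaign, cut at about 17% in these data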
Target sequence (P14735 whole entry, looked up): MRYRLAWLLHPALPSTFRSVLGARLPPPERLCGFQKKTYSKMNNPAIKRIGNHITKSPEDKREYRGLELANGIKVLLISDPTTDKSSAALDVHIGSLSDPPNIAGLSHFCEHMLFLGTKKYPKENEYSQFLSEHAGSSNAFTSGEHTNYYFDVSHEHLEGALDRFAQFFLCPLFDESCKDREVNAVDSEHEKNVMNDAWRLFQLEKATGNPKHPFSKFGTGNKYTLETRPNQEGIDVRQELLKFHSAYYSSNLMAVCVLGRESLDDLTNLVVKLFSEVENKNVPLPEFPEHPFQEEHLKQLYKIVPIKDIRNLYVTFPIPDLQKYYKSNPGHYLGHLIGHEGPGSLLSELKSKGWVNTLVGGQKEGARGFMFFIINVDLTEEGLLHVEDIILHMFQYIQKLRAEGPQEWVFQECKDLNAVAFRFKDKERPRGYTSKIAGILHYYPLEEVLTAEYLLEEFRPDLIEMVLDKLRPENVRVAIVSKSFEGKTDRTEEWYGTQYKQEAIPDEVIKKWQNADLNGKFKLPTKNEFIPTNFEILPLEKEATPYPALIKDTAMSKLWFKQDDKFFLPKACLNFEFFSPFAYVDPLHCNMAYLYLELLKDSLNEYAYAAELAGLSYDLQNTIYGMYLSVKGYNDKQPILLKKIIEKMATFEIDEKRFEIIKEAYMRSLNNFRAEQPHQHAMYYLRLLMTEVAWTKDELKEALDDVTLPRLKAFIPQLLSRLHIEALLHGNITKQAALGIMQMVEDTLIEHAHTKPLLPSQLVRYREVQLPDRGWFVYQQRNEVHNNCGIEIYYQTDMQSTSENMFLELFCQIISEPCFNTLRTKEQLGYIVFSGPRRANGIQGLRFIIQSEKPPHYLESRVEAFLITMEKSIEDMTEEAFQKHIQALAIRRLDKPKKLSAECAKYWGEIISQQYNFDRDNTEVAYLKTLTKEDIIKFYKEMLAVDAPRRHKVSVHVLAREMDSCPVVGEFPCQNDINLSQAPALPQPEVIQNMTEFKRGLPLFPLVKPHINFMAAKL
TPT1 inh = inhibitors of Candida albicans tRNA 2'-phosphotransferase TPT1. AID 1962. recombinant caTPT1, FP RNA substrate dephosphorylation. 0.81% of 300,000 active. inhibition, % at 5 µM;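 active means inhibition above the mean of all tested compounds plus 3 SD, set per screening campaign, cut at about 24% in these data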
CSN inh = blocks human CSN-mediated cullin deneddylation; Q92905; Purified CSN, SCF-Nedd8-OG deneddylation, fluorescence polarization; inhibition, % at 12.5 µM; 0.38% of 360,000 active; AID 651999;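 active means pattern-corrected inhibition above about 35%, with an unprinted fluorescence ratio check between 0.5 and 1.5, limit read from the data, passing the limit was not always enough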
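Test system: Human Csn5 produced in HEK293T cells | Compound: 12.5 µM single point | Times: 90 min, room temperature | Signal: Fluorescence polarization readout | Read-out basis: % inhibition of substrate cleavage by Csn5 | Controls: no-enzyme wells high, enzyme-with-substrate wells low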
IDE cell inh = inhibitors of human insulin-degrading enzyme in cells | P14735 | HEK cells, FAbetaB cleavage, fluorescence polarization | inhibition, % at 5.59 µM | 0.41% of 320,000 active;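 active means percent inhibition above the average of all tested compounds plus 3 SD, set per screening campaign, cut at about 16% in these data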;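 further: IDE supplied by intact live HEK cells; FP after avidin binding of uncleaved biotin substrate so inhibition keeps polarization high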
Rpn11 inh = blocks the human proteasome subunit Rpn11; calls only at 20 µM; O00487; human 26S proteasome, Ub4-pepOG fluorescence polarization; 20S core pre-blocked with epoxomicin; 0.59% of 360,000 active;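 active means inhibition at 20 µM, scaled to each plate's controls, above about 33%, limit read from the data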
IDE cell inh cf = confirmation of human insulin-degrading enzyme inhibitors in cells. inhibition, % at 5.59 µM. shares compounds with IDE cell inh. 51% of 1,200 active. HEK cells, FAbetaB cleavage, fluorescence polarization;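 active means mean inhibition across triplicate wells above the cutoff set by the earlier primary insulin-degrading enzyme screen, cut at about 16% in these data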
HEK cytotox = kills HEK cells in IDE inhibitor counter-screen. shares compounds with IDE cell inh. HEK293 cytotoxicity, ATP luminescence. inhibition, % at 5.59 µM. 28% of 1,200 active. AID 449730; in the data active means inhibition above about 22%
Each line names hits and unclear results; the compound was inactive in the other large screens (follow-up assays come after a bar, where shown).

COc1ccc(C)cc1N(CC(=O)Nc1ccc(S(=O)(=O)N2CCOCC2)cc1)S(C)(=O)=O	none
Cc1sc2c3ccsc3ccc2[n+]1C	none
COc1ccc(/C(N)=N/OC(=O)CCCN2C(=O)c3ccccc3C2=O)cc1OC	none
CCCOc1ccc(-c2c(C(=O)N/N=C(\C)COc3ccccc3)nnn2-c2nonc2N)cc1	IDE cell inh 20 | IDE cell inh cf inactive | HEK cytotox inactive
Cc1ccc(-c2c(C(=O)N/N=C/c3cccc(Cl)c3)nnn2-c2nonc2N)cc1	IDE cell inh 53 | IDE cell inh cf 45 | HEK cytotox inactive
CCN(CC(=O)Nc1ccc2c(c1)OCCO2)C(=O)c1ccccc1Br	none (no result: TPT1 inh)
N=c1c(C(=O)NCc2ccco2)cc2c(=O)n3ccccc3nc2n1Cc1ccc(Cl)cc1	none
CN(C)/C=C/C(=O)c1ccc(OCCN(C)c2ccccn2)cc1	none
Nc1ccc2nc3c(=O)n(C4CCCCC4)c(=O)[nH]c3nc2c1	IDE cell inh 57 | IDE cell inh cf 88 | HEK cytotox inactive
O=C(c1cccn2c(=O)c3cc(Cl)ccc3nc12)N1CCN(Cc2ccc3c(c2)OCO3)CC1	IDE cell inh 30.8 | IDE cell inh cf inactive | HEK cytotox inactive
Cc1ccn2c(NC3CCCCC3)c(-c3cccc(SC4CCCCC4)c3)nc2c1	none (no result: TPT1 inh)
COC(=O)c1ccc(C2C(C#N)=C(N)Oc3cc(O)ccc32)cc1 (configuration not stated)	IDE cell inh 24 | IDE cell inh cf inactive | HEK cytotox inactive
CC(C)COC(=O)n1c(SCC(N)=O)nc2ccccc21	none
c1coc(CNc2ncnc3nc[nH]c23)c1	none
O/C=c1\ccc2cccc3nc(C(F)(F)F)nc1c23	IDE cell inh 25.8 | IDE cell inh cf 103.1 | HEK cytotox 41.1
O=c1oc2ccc(Br)cc2cc1-c1nc2ccccc2o1	IDE cell inh 20.3 | IDE cell inh cf 73.3 | HEK cytotox inactive
O=C(O)CN1C(=O)/C(=C/c2ccc(N3CCCCC3)o2)SC1=S	none
COc1cccc(CNc2nnnn2C)c1	none
Cc1ccc2[nH]c3c(NCCCN4CCCC4=O)ncnc3c2c1	IDE cell inh 17.9 | IDE cell inh cf inactive | HEK cytotox inactive
COc1ccc(Nc2nc(-c3sc(C)nc3C)cs2)c(OC)c1	IDE cell inh 21 | IDE cell inh cf inactive | HEK cytotox 62
C(=Cc1c[nH]c2ccccc12)c1nccc2ccccc12	none (no result: TPT1 inh, IDE cell inh)
C=C(C)Cn1c2ccc(NC(=O)CCc3cccnc3)cc2c(=O)n1C	none (no result: IDE cell activ, TPT1 inh, IDE cell inh)
Cc1cc(CSc2ccccc2)ccc1NC(=O)c1ccc(CN2CCOCC2)cc1	IDE cell inh 25 | IDE cell inh cf inactive | HEK cytotox 75
CNS(=O)(=O)c1cccc(C(=O)OCC(=O)c2ccc(S(=O)(=O)N3CCCCC3)cc2)c1	none
Cc1ccc(-c2ccccc2NC(=O)CS(=O)CC(=O)Nc2ccc(C)c(Cl)c2)o1 (configuration not stated)	IDE cell inh 26.0 | IDE cell inh cf inactive | HEK cytotox inactive
Cc1ccc(-c2cc(C(=O)Nc3ccc(S(=O)(=O)N4CC(C)OC(C)C4)cc3)[nH]n2)c(O)c1 (configuration not stated)	IDE cell inh 20 | IDE cell inh cf inactive | HEK cytotox 32
CCCCCCSc1cccc(-c2nc3ccc(C)cn3c2NCc2ccccc2)c1	none
Fc1ccc2[nH]c3c(N4CCN(c5ccccc5)CC4)ncnc3c2c1	IDE cell inh 50 | IDE cell inh cf 33 | HEK cytotox 55
CN(C)S(=O)(=O)N1CCN(CC(O)COc2ccc(-c3ccccc3)cc2)CC1 (configuration not stated)	IDE cell inh 17.5 | IDE cell inh cf inactive | HEK cytotox inactive
COc1ccc(NC(=O)c2cc(-c3ccco3)nc3ccccc23)cc1S(=O)(=O)N1CCOCC1	none
O=c1c2ccccc2nc2ccccn12	none
CC(C)(C)NC(=O)NC(=O)CN1CCN(c2cccc(Cl)c2)CC1	IDE cell inh 41 | IDE cell inh cf 22 | HEK cytotox inactive
Cc1ccnc(NS(=O)(=O)c2ccc(NC(=O)Cc3ccc(Cl)cc3)cc2)n1	none
c1ccc(Nc2ccccc2Nc2ccccn2)nc1	none
Nc1c(SCCC(=O)O)ccc2c1C(=O)c1ccccc1C2=O	IDE cell inh 17 | IDE cell inh cf inactive | HEK cytotox inactive
Oc1cccc2ccc(Nc3ccccn3)nc12	IDE cell inh 25 | IDE cell inh cf inactive | HEK cytotox 45
O=C(COc1ccc(F)cc1)N1c2ccccc2CCc2ccccc21	none
COc1ccc(NC(=O)c2cc3c(Cl)nc4ccccc4c3s2)cc1OC	IDE cell inh 19.5 | IDE cell inh cf inactive | HEK cytotox inactive
O=C(CN1C(=O)C2CC=CCC2C1=O)NCc1ccc2c(c1)OCO2 (configuration not stated)	none
O=C(CNC(=O)c1ccc(S(=O)(=O)N2CCCC2)cc1)N/N=C/c1ccc(Cl)cc1Cl	IDE cell inh 24 | IDE cell inh cf inactive | HEK cytotox inactive
CC(C)CNc1ncnc2c1cnn2Cc1ccccc1Cl	IDE cell inh 17.1 | IDE cell inh cf inactive | HEK cytotox inactive
CN(C(=O)C1CC1)c1ccccc1	none (no result: IDE cell activ, TPT1 inh, IDE cell inh)
CCOc1ccc2nc(SCC3CC3(Cl)Cl)[nH]c2c1 (configuration not stated)	IDE cell inh 16.2 | IDE cell inh cf inactive | HEK cytotox 29.5
CC(CC(=O)O)CC(=O)N1CCN(S(=O)(=O)c2cccs2)CC1 (configuration not stated)	IDE cell inh 20.2 | IDE cell inh cf inactive | HEK cytotox inactive
CCN1/C(=C/C=C/c2oc3ccc4ccccc4c3[n+]2CC)Oc2ccc3ccccc3c21	IDE cell inh 82 (no result: HNF4A DNA FP, IDE cell activ, CSN inh, Rpn11 inh) | IDE cell inh cf 133 | HEK cytotox 112
COc1ccc(-c2nc(SCC(=O)Nc3nccs3)c(-c3ccc(Cl)cc3)[nH]2)cc1	none
COC(=O)/C=c1/s/c(=C(/C#N)C(=O)N2CCCCC2)n(-c2ccccc2)c1=O	none
Cc1cccc(N(CC(=O)NCCSCc2ccco2)S(=O)(=O)c2ccccc2)c1	none
O=C(O)CN1C(=O)/C(=C\c2cn(-c3ccccc3)nc2-c2ccccc2)SC1=S	none
O=C(CC1C[C@H](C(=O)N2CCCCC2)[C@@]2(CCc3ccccc3)c3[nH]c4ccccc4c3CCN2C1=O)NCc1ccco1 (some centres not stated)	none (no result: TPT1 inh)
Cc1c(C(=O)C(=O)N2CC=C(c3ccccc3)CC2)c2ccccc2n1C	IDE cell inh 16 | IDE cell inh cf inactive | HEK cytotox 55
COc1ccc2c(=O)c(Oc3ccc(C(=O)O)cc3)c(C(F)(F)F)oc2c1	IDE cell inh 17.6 | IDE cell inh cf inactive | HEK cytotox inactive

Screens deposited in PubChem BioAssay by several laboratories.
